This note sets out measurements from ChEMBL document CHEMBL1126291 (J Med Chem, 1992).

Holding throughout (type): functional
The subject of assay [1] is Leishmania donovani. The assay can be described thus: Growth inhibition of Leishmania donovani promastigotes by the compound at […]. Conditions: for inhibition at […]: Leishmania donovani.
Assay [2] deals with Leishmania donovani. As to the kind of experiment: Growth inhibition of Leishmania donovani promastigotes by the compound at 1.3 uM. Summed up:
(§1)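 Seeded at 0.5 × 10^6 cells per well. Compounds added a few hours later in water. Cells counted by hemacytometer after 3 days, against untreated cultures. Duplicates.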

Assay [3] concerns Leishmania donovani. The assay can be described thus: Growth inhibition of Leishmania donovani promastigotes by the compound at 14 uM. Summed up: as §1

Usually inhibition stands for the change of the read-out against control, counted positive when it falls. A low value points to a response near the control. Compound `Nc1ncnc2c1ncn2[C@@H]1O[C@H](C[C@H](N)CC[C@H](N)C(=O)O)[C@@H](O)[C@H]1O` had an inhibition at […] in the assay on Leishmania donovani [1] of 34%. The compound also showed an inhibition at 1.3 µM in the assay on Leishmania donovani [2] of 91%.
As to `NC(CC[C@H](N)C(=O)O)C[C@H]1OC(N2CCC(=O)NC2=O)[C@H](O)[C@@H]1O` (stereo partly specified), at 14 µM the inhibition in the assay with Leishmania donovani [3] was 19%.
Same read-out and setting: the value for `NC(CC[C@H](N)C(=O)O)C[C@H]1OC(n2ccc(=O)[nH]c2=O)[C@H](O)[C@@H]1O` (stereo partly specified) was 20%.
For `Nc1ncnc2c1ncn2[C@@H]1O[C@H](C[C@@H](N)CC[C@H](N)C(=O)O)[C@@H](O)[C@H]1O` (stereo in doubt; form 1) [SINEFUNGIN], the inhibition at […] in the assay on Leishmania donovani [1] came out at 100%.
Usually Inhibition stands for how much of the control response was suppressed. In the case of `Nc1ncnc2c1ncn2[C@@H]1O[C@H](C[C@@H](N)CC[C@H](N)C(=O)O)[C@@H](O)[C@H]1O` (stereo in doubt; form 2) [SINEFUNGIN], the Inhibition in the assay on Leishmania donovani [1] is given as 88%.
